Results on 1 molecule are retold here after ChEMBL document CHEMBL2203116, “Synthesis and evaluation of novel carbon-11 labeled oxopurine analogues for positron emission tomography imaging of translocator protein (18 kDa) in peripheral organs” (J Med Chem, 2011).

Holding throughout (assay type): ADME, organism-based
Data set [1] deals with Lung. Kind of data set: Drug uptake in Sprague-Dawley rat lung at 0.15 nmol, iv after 30 mins by PET scanning. Conditions: in vivo, 0.5 h; call rule not given here. An outline of the steps: (§1)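 Male Sprague-Dawley rats (6–8 weeks old), isoflurane-anesthetized, prone. ROIs on lung, heart, kidney, liver, small intestine and cardiac blood pool. Uptake decay-corrected to injection time and expressed as SUV (body-weight normalized). n = 4, mean ± SD.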

Data set [2] deals with Heart. The data set can be described thus: Biodistribution in LPS-treated Sprague-Dawley rat heart at 0.19 nmol, iv by gamma counting. As to conditions: in vivo. In short, it runs like this:
(§2)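 Male Sprague-Dawley rats were given intratracheal LPS (E. coli O127:B8, 5.0 mg/kg in 50 μL saline) or 50 μL saline vehicle 24 h before tracer. [11C]Radioligand (16 MBq/200 μL, 0.19 nmol) in saline was injected via the tail vein. Rats were killed at 30 min (n = 4 per group). Tissues were weighed and gamma-counted, expressed as decay-corrected %ID/g.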

Data set [3] concerns Intestine. The data set can be described thus: Drug uptake in Sprague-Dawley rat small intestine at 0.15 nmol, iv up to 30 mins by PET scanning. As to conditions: in vivo, 0.5 h. In short, it runs like this: as §1
Data set [4] relates to Blood. The data set can be described thus: Biodistribution in Sprague-Dawley rat blood at 0.19 nmol, iv by gamma counting. As to conditions: in vivo. An outline of the steps: as §2
The subject of data set [5] is Liver. The data set can be described thus: Drug uptake in Sprague-Dawley rat liver at 0.15 nmol, iv pretreated with unlabeled AC-5216 measured after 27.5 mins by PET scanning relative to control. As to conditions: in vivo. In short, it runs like this:
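Male Sprague-Dawley rats, 6-8 weeks, isoflurane-anesthetized. A blocking TSPO ligand (1.0 mg/kg, in 300 μL saline with 10% ethanol and 5% polysorbate 80) was injected 1 min before iv radioligand (16-18 MBq/200 μL). Liver ROI as decay-corrected SUV (injected activity, body weight), 27.5-min value versus controls; n = 4.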

Data set [6] concerns Liver. The data set can be described thus: Drug uptake in Sprague-Dawley rat liver at 0.15 nmol, iv up to 30 mins by PET scanning. Conditions: in vivo, 0.5 h. In short, it runs like this: as §1
Data set [7] can be described thus: Metabolic stability in Sprague-Dawley rat plasma assessed as unchanged compound at 0.32 nmol, iv after 30 mins by analytical radio- HPLC. Conditions: read-out: Stability.
Data set [8] is described as follows: Metabolic stability in Sprague-Dawley rat heart assessed as unchanged compound at 0.32 nmol, iv after 30 mins by analytical radio- HPLC. As to conditions: read-out: Stability. An outline of the steps: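 Rats (n = 3) given radioligand iv (37 MBq/100 μL, 0.32 nmol) and killed at 30 min. Heart and kidney homogenized in ice-cold MeCN/H2O 4/6, centrifuged 15000 rpm for 1 min at 4 °C. Supernatant run on analytical radio-HPLC (C18, MeCN/H2O 4/6). Percent parent = parent peak area over total peak areas, decay-corrected. Mean ± SD.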

For data set [9], the system named is Lung. Kind of data set: Drug uptake in Sprague-Dawley rat lung at 0.15 nmol, iv pretreated with unlabeled AC-5216 by PET scanning. Conditions: in vivo. In short, it runs like this: as §1
The test system of data set [10] is Lung. The data set can be described thus: Biodistribution in Sprague-Dawley rat lung at 0.19 nmol, iv by gamma counting. Conditions: in vivo. An outline of the steps: as §2
The test system of data set [11] is Rattus norvegicus. Kind of data set: Biodistribution in LPS-treated Sprague-Dawley rat small intestine at 0.19 nmol, iv by gamma counting. Conditions: in vivo. An outline of the steps: as §2
Data set [12] has as its system Kidney. Kind of data set: Drug uptake in Sprague-Dawley rat kidney at 0.15 nmol, iv pretreated with unlabeled (R)-PK11195 by PET scanning. Conditions: in vivo. An outline of the steps:
as §1

Data set [13] has as its system Heart. The data set can be described thus: Biodistribution in Sprague-Dawley rat heart at 0.19 nmol, iv by gamma counting. Conditions: in vivo. In short, it runs like this: as §2

Turning to `CCN(Cc1ccncc1)C(=O)Cn1c(=O)n([11CH3])c2cnc(-c3ccccc3)nc21`, the Drug uptake entry was “Active” in data set [1]; 2.17 % ID/g in [2]; “Active” in [3]; 0.06 % ID/g in [4]; “Active” in [6]; “Not Active” in data set [9]. The Drug uptake in [10] is recorded as 1.65 % ID/g; in [11], 2.68 % ID/g; in data set [12], “Not Active”; in data set [13], 2.1 % ID/g. For the same molecule, the “fold change (FC)” value in data set [5] is reported as 1.5. The remaining at 0.5 h was 23.4% in data set [7] and 93.8% in data set [8].
